{"source": "BindingDB's records for doi:10.1016/j.bmc.2016.09.019", "about": "(Florida A&M University, 2016)", "key": {"Histamine H1 receptor": {"molecular_target": "Histamine H1 receptor (Homo sapiens, UniProt P35367)", "sequence (P35367 whole entry)": "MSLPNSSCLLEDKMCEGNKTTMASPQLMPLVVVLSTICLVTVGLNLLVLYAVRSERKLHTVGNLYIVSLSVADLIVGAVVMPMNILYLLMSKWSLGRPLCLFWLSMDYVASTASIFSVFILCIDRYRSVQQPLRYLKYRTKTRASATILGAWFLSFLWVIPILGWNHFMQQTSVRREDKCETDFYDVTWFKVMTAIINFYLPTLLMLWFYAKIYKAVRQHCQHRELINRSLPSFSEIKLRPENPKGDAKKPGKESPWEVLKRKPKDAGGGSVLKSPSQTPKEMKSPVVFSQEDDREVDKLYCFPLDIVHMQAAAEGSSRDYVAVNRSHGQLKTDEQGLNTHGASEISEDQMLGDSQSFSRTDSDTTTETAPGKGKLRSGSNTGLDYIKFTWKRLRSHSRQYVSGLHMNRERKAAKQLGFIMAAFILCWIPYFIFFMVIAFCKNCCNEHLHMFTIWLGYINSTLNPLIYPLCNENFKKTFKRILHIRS", "assay": "Displacement of [3H]-pyrilamine from human histamine H1 receptor by liquid scintillation counting method", "how_it_was_run": "(§1)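 Binding assays run by the NIMH Psychoactive Drug Screening Program (PDSP) using its previously reported methods and radioligands. Affinity is given as Ki.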"}, "[1]": {"molecular_target": "T1, 5-hydroxytryptamine receptor 2C (Homo sapiens, UniProt P28335)", "T1 sequence (P28335 whole entry)": "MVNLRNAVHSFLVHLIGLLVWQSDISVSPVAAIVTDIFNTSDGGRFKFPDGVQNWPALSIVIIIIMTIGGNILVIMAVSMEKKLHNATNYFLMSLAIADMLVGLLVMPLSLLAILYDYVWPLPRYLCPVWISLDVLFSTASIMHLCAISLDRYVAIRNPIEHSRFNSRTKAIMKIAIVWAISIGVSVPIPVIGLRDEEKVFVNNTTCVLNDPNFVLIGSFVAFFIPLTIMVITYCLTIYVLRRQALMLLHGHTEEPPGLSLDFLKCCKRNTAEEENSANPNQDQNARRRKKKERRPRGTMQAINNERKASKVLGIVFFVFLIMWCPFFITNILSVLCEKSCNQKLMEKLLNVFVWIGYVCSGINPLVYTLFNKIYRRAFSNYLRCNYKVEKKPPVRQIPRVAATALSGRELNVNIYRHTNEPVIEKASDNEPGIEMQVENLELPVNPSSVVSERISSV", "assay": "Displacement of [3H]-mesulergine from human 5-HT2C receptor by liquid scintillation counting method", "how_it_was_run": "as §1"}, "[2]": {"molecular_target": "5-hydroxytryptamine receptor 7 (Homo sapiens, UniProt P34969)", "sequence (P34969 whole entry)": "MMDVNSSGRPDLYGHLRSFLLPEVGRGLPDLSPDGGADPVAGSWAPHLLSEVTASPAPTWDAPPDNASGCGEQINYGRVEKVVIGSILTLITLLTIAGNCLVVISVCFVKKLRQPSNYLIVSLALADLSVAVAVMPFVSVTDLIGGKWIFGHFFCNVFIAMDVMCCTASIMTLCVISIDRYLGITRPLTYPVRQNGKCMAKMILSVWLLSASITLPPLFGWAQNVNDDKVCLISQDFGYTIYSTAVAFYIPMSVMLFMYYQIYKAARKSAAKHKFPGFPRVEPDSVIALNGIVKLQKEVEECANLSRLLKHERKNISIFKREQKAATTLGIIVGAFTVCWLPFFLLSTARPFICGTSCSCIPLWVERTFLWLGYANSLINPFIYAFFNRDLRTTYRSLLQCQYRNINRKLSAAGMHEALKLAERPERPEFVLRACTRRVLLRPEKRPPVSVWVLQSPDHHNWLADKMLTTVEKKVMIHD", "assay": "Displacement of [3H]-LSD from human 5-HT7 receptor by liquid scintillation counting method"}}, "data": [{"smiles": "Clc1ccc(C(=[C][C][C]N2[C][C]c3ccccc3[C]2)c2ccc(Cl)cc2)cc1", "values": [{"measurement": "Ki", "setting": "Histamine H1 receptor", "result": 1000, "unit": "nM"}, {"measurement": "Ki", "setting": "[1]", "result": 2040, "unit": "nM"}, {"measurement": "Ki", "setting": "[2]", "result": 501, "unit": "nM"}]}]}
